Format in all cases: functional
Assay [1] relates to A549. Nature of the assay: Antiproliferative activity against human A549 cell line at 0.01 umol/L by SRB method. A digest of the protocol: (§1)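 Growth inhibition of A-549 and BEL-7402 cells was measured in vitro by sulforhodamine B (SRB) staining. Compounds were tested across five tenfold concentrations from 10^-4 to 10^-8 mol/L, and each value is reported as the percent inhibition ratio of cell growth at that concentration.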
A general note: In SRB staining, fixed cells bind dye roughly in proportion to their protein.

Assay [2] relates to P388. The experiment in a line: Antiproliferative activity against mouse P388 cell line at 0.01 umol/L by MTT method. The procedure, abridged: (§2)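 P-388 and HL-60 cells were tested in vitro by MTT assay over five tenfold concentrations from 10^-4 to 10^-8 mol/L. Each value is the percent inhibition ratio of cancer cell growth at that concentration.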
(In general: Formazan colour is commonly taken as a measure of viable cells.)

Assay [3] has as its system P388. The experiment in a line: Antiproliferative activity against mouse P388 cell line at 1 umol/L by MTT method. A digest of the protocol:
as §2

For assay [4], the system named is Bel-7402. The experiment in a line: Antiproliferative activity against human BEL-7402 cell line at 100 umol/L by SRB method. A digest of the protocol: as §1
For assay [5], the system named is HL-60. The experiment in a line: Antiproliferative activity against human HL60 cell line at 10 umol/L by MTT method. A digest of the protocol:
as §2

In assay [6] the test system is HL-60. Nature of the assay: Antiproliferative activity against human HL60 cell line at 0.01 umol/L by MTT method. The procedure, abridged: as §2
For assay [7], the system named is Bel-7402. The experiment in a line: Antiproliferative activity against human BEL-7402 cell line at 10 umol/L by SRB method. The procedure, abridged:
as §1

The subject of assay [8] is A549. Nature of the assay: Antiproliferative activity against human A549 cell line at 10 umol/L by SRB method. The procedure, abridged:
as §1

The test system of assay [9] is HL-60. Nature of the assay: Antiproliferative activity against human HL60 cell line at 1 umol/L by MTT method. A digest of the protocol: as §2
Assay [10] deals with HL-60. Nature of the assay: Antiproliferative activity against human HL60 cell line at 0.1 umol/L by MTT method. A digest of the protocol:
as §2

Assay [11] deals with Bel-7402. The experiment in a line: Antiproliferative activity against human BEL-7402 cell line at 0.01 umol/L by SRB method. The procedure, abridged:
as §1

The test system of assay [12] is P388. The experiment in a line: Antiproliferative activity against mouse P388 cell line at 10 umol/L by MTT method. A digest of the protocol:
as §2

For assay [13], the system named is Bel-7402. The experiment in a line: Antiproliferative activity against human BEL-7402 cell line at 0.1 umol/L by SRB method. A digest of the protocol: as §1
Assay [14] has as its system A549. Nature of the assay: Antiproliferative activity against human A549 cell line at 100 umol/L by SRB method. A digest of the protocol: as §1
The test system of assay [15] is P388. The experiment in a line: Antiproliferative activity against mouse P388 cell line at 100 umol/L by MTT method. A digest of the protocol:
as §2

In assay [16] the test system is HL-60. The experiment in a line: Antiproliferative activity against human HL60 cell line at 100 umol/L by MTT method. The procedure, abridged:
as §2

The subject of assay [17] is Bel-7402. Nature of the assay: Antiproliferative activity against human BEL-7402 cell line at 1 umol/L by SRB method. A digest of the protocol:
as §1

Assay [18] has as its system A549. Nature of the assay: Antiproliferative activity against human A549 cell line at 0.1 umol/L by SRB method. The procedure, abridged:
as §1

Assay [19] deals with P388. Nature of the assay: Antiproliferative activity against mouse P388 cell line at 0.1 umol/L by MTT method. A digest of the protocol: as §2
The test system of assay [20] is A549. Nature of the assay: Antiproliferative activity against human A549 cell line at 1 umol/L by SRB method. The procedure, abridged:
as §1

`c1ccc(C2=NNC(c3ccccc3)=NN2)cc1`: the Activity worked out at 0% in the assay with A549 [1]; 0% with P388 [2]; 0% in the assay with P388 [3]; 54% with Bel-7402 [4]; 16.1% in the assay on HL-60 [5]; 17.2% in the assay on HL-60 [6]. In addition, the Activity in the assay on Bel-7402 [7] turned out to be 14.3%; in the assay with A549 [8], 67.2%; with HL-60 [9], 2.9%; with HL-60 [10] it was 2.6%; with Bel-7402 [11], 0%; in the assay on P388 [12], 69%. In addition, the Activity amounted to 0% in the assay on Bel-7402 [13]; 55.8% in the assay on A549 [14]; 87.6% in the assay with P388 [15]; 82.1% in the assay with HL-60 [16]; 0% with Bel-7402 [17]; 10.2% in the assay with A549 [18]. The Activity in the assay with P388 [19] is recorded as 0%; in the assay with A549 [20], 5.4%.
`c1ccc(-c2nnc(-c3ccccc3)nn2)cc1`: the Activity in the assay with A549 [1] was determined as 29.7%; in the assay with P388 [2], 0%; with P388 [3], 0%; with Bel-7402 [4], 41.7%; in the assay with HL-60 [5] it was 16.4%; in the assay with HL-60 [6], 0%. Moreover, the Activity with Bel-7402 [7] is 7.4%; in the assay on A549 [8], 9.5%; with HL-60 [9] it was 13.9%; with HL-60 [10] it was 13.9%; in the assay on Bel-7402 [11] it was 0%; with P388 [12], 0%. The Activity with Bel-7402 [13] amounted to 0%; in the assay with A549 [14], 60.4%; in the assay with P388 [15], 15.5%; in the assay on HL-60 [16] it was 35.1%; with Bel-7402 [17], 0%; with A549 [18], 27.1%. The Activity is 0% with P388 [19] and 20.3% in the assay with A549 [20].
In the case of `Cc1cccnc1C1=NN=C(c2ncccc2C)NN1`, the Activity with A549 [1] is 0%; in the assay on P388 [2], 0%; in the assay on P388 [3] it was 0%; with Bel-7402 [4], 94.9%; in the assay on HL-60 [5], 13.6%; with HL-60 [6], 17.2%. Moreover, the Activity is 8.3% with Bel-7402 [7]; 3.6% in the assay with A549 [8]; 2.9% in the assay with HL-60 [9]; 2.6% in the assay on HL-60 [10]; 0% in the assay with Bel-7402 [11]; 0% in the assay on P388 [12]. The Activity with Bel-7402 [13] was 0%; with A549 [14] it was 2.6%; with P388 [15] it was 0%; with HL-60 [16], 96.3%; in the assay on Bel-7402 [17], 0%; with A549 [18] it was 0%. Besides, the Activity in the assay on P388 [19] and with A549 [20] was 0% in each case.

Values taken from ChEMBL document CHEMBL1138913, “Synthesis, structure analysis, and antitumor activity of 3,6-disubstituted-1,4-dihydro-1,2,4,5-tetrazine derivatives” (2006).
